Measurements: ChEMBL document CHEMBL4382292, “Discovery of a Novel cGAMP Competitive Ligand of the Inactive Form of STING” (ACS Med Chem Lett, 2019)
pIC50: −log10 of the molar value. Values after ≈ are worked out from the molar mass of the structure shown.

What was measured:
[1] = Intrinsic clearance in human hepatocytes after 120 mins by LC-MS/MS analysis; format: ADME, cell-based, Hepatocyte; details: read-out: CLH
[2] = Apparent permeability in MDCK cells; format: ADME, cell-based, Canis lupus familiaris; details: dog
[3] = Intrinsic clearance in rat hepatocytes after 120 mins by LC-MS/MS analysis; format: ADME, cell-based, Hepatocyte; details: read-out: CLH
[4] = Clearance in rat at 0.5 mg/kg, iv or 1 mg/kg, po; format: ADME, organism-based; details: in vivo
Outline: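 Rat dosed iv at 0.5 mpk or po at 1 mpk, each as a solution in PEG400/H2O (60:40 (v/v)).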

[5] = Solubility of the compound in FaSSIF solution at 100 uM after overnight incubation by UPLC/DAD analysis; format: physicochemical
[6] = biological target: Stimulator of interferon genes protein (Homo sapiens, UniProt Q86WV6); assay: Displacement of [3H]cGAMP from full length human HAQ STING expressed in Trichopulsia ni membranes preincubated for 30 mins followed by [3H]cGAMP addition and measured after 60 mins by scintillation counting method; format: cell membranes
Sequence of Stimulator of interferon genes protein (Q86WV6 whole entry, looked up): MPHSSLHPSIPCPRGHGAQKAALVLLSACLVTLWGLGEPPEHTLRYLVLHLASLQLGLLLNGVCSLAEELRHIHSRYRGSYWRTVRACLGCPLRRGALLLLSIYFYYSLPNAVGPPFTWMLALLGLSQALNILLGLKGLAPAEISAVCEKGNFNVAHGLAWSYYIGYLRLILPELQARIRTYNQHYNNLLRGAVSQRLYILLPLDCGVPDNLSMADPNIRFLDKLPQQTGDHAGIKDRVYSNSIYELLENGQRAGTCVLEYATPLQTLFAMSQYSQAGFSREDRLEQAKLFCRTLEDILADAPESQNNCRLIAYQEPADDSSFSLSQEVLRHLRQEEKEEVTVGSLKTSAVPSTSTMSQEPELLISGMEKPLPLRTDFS

Structure (SMILES)	CLint scaled [1] [mL/min/kg]	Papp [2] [×10⁻⁶ cm/s]	CLint scaled [3] [mL/min/kg]	clearance [4] [mL/min/kg]	solubility at 100 µM [5] [µM]	pIC50 [6]
CC(C)(C)c1ccc(N2C(=O)c3ccccc3[C@H](C(=O)O)[C@H]2c2ccc3c(c2)OCCO3)cc1Cl	28	9	158	38	151 (≈ 74.3 µg/mL)	–
CC(C)(C)c1ccc(N2C(=O)c3cc(F)ccc3[C@H](CC(=O)O)[C@H]2c2ccc3c(c2)OCCO3)cc1Cl	31	18	240	45	187 (≈ 98 µg/mL)	–
CC(C)c1ccc(N2C(=O)c3ccccc3[C@H](C(=O)O)[C@H]2c2ccc3ccccc3c2)cc1 (racemic)	–	–	–	–	–	< 4.70
CN(C)c1ccc([C@@H]2[C@@H](C(=O)O)c3ccccc3C(=O)N2c2ccc3c(c2)CCC3)cc1 (racemic)	–	–	–	–	–	< 4.70

Second part, the compound after the results:

CLint scaled [1] [mL/min/kg]	Papp [2] [×10⁻⁶ cm/s]	CLint scaled [3] [mL/min/kg]	clearance [4] [mL/min/kg]	solubility at 100 µM [5] [µM]	pIC50 [6]	Structure (SMILES)
–	–	–	–	–	< 4.70	O=C(O)[C@H]1c2ccccc2C(=O)N(c2ccc3c(c2)CCC3)[C@@H]1c1ccc(Oc2ccccc2)cc1 (racemic)
–	–	–	–	–	< 4.70	O=C(O)[C@H]1c2ccccc2C(=O)N(c2ccc3c(c2)CCC3)[C@@H]1c1ccc2c(c1)OC(F)(F)O2 (racemic)
–	–	–	–	–	< 4.70	N#Cc1ccc([C@@H]2[C@@H](C(=O)O)c3ccccc3C(=O)N2c2ccc3c(c2)CCC3)cc1 (racemic)
